Source: ChEMBL document CHEMBL4842318, “A γ-lactam siderophore antibiotic effective against multidrug-resistant Pseudomonas aeruginosa, Klebsiella pneumoniae, and Acinetobacter spp” (Eur J Med Chem, 2021)

Legend:
Acinetobacter baumannii [1] = assay: Antibacterial activity against 98 member subset of carbapenem resistant Acinetobacter baumannii assessed as assessed as inhibition of bacterial growth by microdilution method; format: functional
In short: (§1)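 Broth microdilution in Chelex-treated, iron-depleted cation-adjusted Mueller-Hinton broth, following the protocol used for siderophore-containing antibiotics; inoculum lowered to 6 × 10^4 cfu/mL; MIC read as growth inhibition, in μg/mL.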

Acinetobacter baumannii [2] = assay: Antibacterial activity against carbapenem resistant Acinetobacter baumannii isolate PR-326 assessed as bacterial growth inhibition by microdilution method; format: functional; in short: as §1
Acinetobacter baumannii [3] = assay: Antibacterial activity against carbapenem susceptible Acinetobacter baumannii isolate PR-340 assessed as bacterial growth inhibition by microdilution method; format: functional
In short: (§2)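 Broth microdilution MIC in iron-depleted (Chelex resin-treated) cation-adjusted Mueller-Hinton broth, following the protocol used for siderophore-containing antibiotics. Inoculum was lowered to 6 × 10^4 cfu/mL.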

Acinetobacter baumannii [4] = assay: Antibacterial activity against carbapenem resistant Acinetobacter baumannii isolate PR-351 assessed as bacterial growth inhibition by microdilution method; format: functional; in short: as §1
Acinetobacter baumannii [5] = assay: Antibacterial activity against carbapenem resistant Acinetobacter baumannii isolate PR-401 assessed as bacterial growth inhibition by microdilution method; format: functional; in short: as §1
[6] = Antibacterial activity against carbapenem susceptible Acinetobacter nosocomialis isolate PR-491 assessed as bacterial growth inhibition by microdilution method; format: functional; in short: as §2
Acinetobacter baumannii [7] = assay: Antibacterial activity against carbapenem susceptible Acinetobacter baumannii isolate PR-434 assessed as bacterial growth inhibition by microdilution method; format: functional; in short: as §2
Acinetobacter baumannii [8] = assay: Antibacterial activity against carbapenem resistant Acinetobacter baumannii isolate PR-351 assessed as inhibition of bacterial growth at 1:1 compound to sulbactam concentration by microdilution method; format: functional
In short: (§3)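 Iron-depleted (Chelex-treated) cation-adjusted Mueller-Hinton broth microdilution; inoculum 6 × 10^4 cfu/mL. Test agent and sulbactam mixed 1:1 by mass and serially 2-fold diluted together. MIC in μg/mL.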

Acinetobacter baumannii [9] = assay: Antibacterial activity against carbapenem resistant Acinetobacter baumannii isolate PR-384 assessed as inhibition of bacterial growth at 1:1 compound to sulbactam concentration by microdilution method; format: functional; in short: as §3
Acinetobacter baumannii [10] = assay: Antibacterial activity against carbapenem resistant Acinetobacter baumannii isolate PR-325 assessed as inhibition of bacterial growth in presence of 20 ug/ml sulbactam by microdilution method; format: functional; conditions: dose 20 µg/ml
[11] = Antibacterial activity against carbapenem susceptible Acinetobacter nosocomialis isolate PR-362 assessed as inhibition of bacterial growth in presence of 20 ug/ml sulbactam by microdilution method; format: functional; conditions: dose 20 µg/ml
In short: (§4)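 MIC by broth microdilution using iron-depleted (Chelex-treated) cation-adjusted Mueller-Hinton broth and 6 × 10^4 cfu/mL inoculum. Compound serially diluted with sulbactam held constant at 20 μg/mL.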

Acinetobacter baumannii [12] = assay: Antibacterial activity against carbapenem susceptible Acinetobacter baumannii isolate PR-434 assessed as inhibition of bacterial growth in presence of 20 ug/ml sulbactam by microdilution method; format: functional; conditions: dose 20 µg/ml; in short: as §4
Pseudomonas aeruginosa [13] = assay: Antibacterial activity against wild type Pseudomonas aeruginosa isolate PR-606 assessed as inhibition of bacterial growth by microdilution method; format: functional; in short: as §2
Pseudomonas aeruginosa [14] = assay: Antibacterial activity against Pseudomonas aeruginosa isolate PR-627 leucine at 533 residue assessed as inhibition of bacterial growth by microdilution method; format: functional; in short: as §1
[15] = Plasma protein binding in mouse; conditions: read-out: PPB (converted)

CC(C)(O/N=C(\C(=O)N[C@H]1CN2CC(C(=O)NCCN3C(=O)c4cc(O)c(O)cc4C3=O)=C(C(=O)O)N2C1=O)c1nc(N)sc1Cl)C(=O)O
MIC90 (Acinetobacter baumannii [1]): > 16 µg/mL
MIC (Acinetobacter baumannii [2]): > 16 µg/mL
MIC (Acinetobacter baumannii [3]): > 16 µg/mL
MIC (Acinetobacter baumannii [4]): > 16 µg/mL
MIC (Acinetobacter baumannii [5]): > 16 µg/mL
MIC [6]: > 16 µg/mL
MIC (Acinetobacter baumannii [7]): > 16 µg/mL
MIC (Acinetobacter baumannii [8]): 16 µg/mL
MIC (Acinetobacter baumannii [9]): 16 µg/mL
MIC (Acinetobacter baumannii [10]): > 16 µg/mL
MIC [11]: ≤ 0.25 µg/mL
MIC (Acinetobacter baumannii [12]): ≤ 0.25 µg/mL
MIC (Pseudomonas aeruginosa [13]): > 16 µg/mL
MIC (Pseudomonas aeruginosa [14]): > 16 µg/mL
fraction unbound [15]: 0.06
